This is one part of a sample in which hits are shown more often than they occur.
PGC1a Ac signal – raises PGC1a acetylation signal in U2OS cells; U2OS PGC1a acetylation AlphaScreen, overnight; activation, % at 15.6 µM; actives 0.21% (n = 350,000); AID 651723;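 active = every replicate reaching activation of at least 50%, whatever the mean replicate activation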;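 note: hits raise the AlphaScreen acetylation signal above neutral controls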
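Test system: U2OS cells expressing flag-PGC1a plus GCN5; Amount: 7000 U2OS cells per well; Compound: single test concentration per compound; Incubation: compound overnight at 37 °C, each detection step 1 h RT; Signal: AlphaScreen lysate read.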
Starred values were filed as active, the others as inactive.

SMILES	PGC1a Ac signal
CN1C(C(=O)Nc2ccccn2)=C(O)c2sc(Cl)cc2S1(=O)=O	-53
COc1ccc(N(CC(=O)Nc2ccccc2Cl)S(=O)(=O)c2ccc(C)cc2)cc1OC	-45
O=C(NCc1cccnc1)c1ccc(NC(=O)c2cccc([N+](=O)[O-])c2)cc1	171*
C[n+]1cccc(CNC(=O)/C=N/O)c1	-51
CC(c1ccccc1)N1CCN(C(=O)CCl)CC1 (stereo not given)	-48
COc1ccc(CCN2C(=O)CC(C(C)c3ccccc3)C2=O)cc1OC (stereo not given)	-45
Cc1ccc(-c2cnc3c(c2)C(=O)N([C@H](C)CO)C[C@H](C)[C@@H](CN(C)C)O3)cc1	-50
CC(=O)Nc1ccc(OS(=O)(=O)c2ccc(C)cc2C)cc1	-48
CCC(C)(C)NC(=O)c1ccc2c(c1)S(=O)(=O)c1ccccc1C2=O	-54
O=C(NC[C@@H]1N[C@@H](CO)[C@H]1c1ccc(C2=CCCCC2)cc1)c1ccc(F)cc1	66*
Cc1ccc(-c2cc(C(=O)N3CCOCC3)c3ccccc3n2)o1	-45
Oc1ccccc1/C=N/Nc1nc2ccccc2o1	-41
O=C1C=CCCN1C(=O)/C=C/c1cccc(Br)c1	-46
Cc1cc(S(=O)(=O)c2ccc([N+](=O)[O-])cn2)ccc1Br	135*
CCc1ccc(Nc2nnc(SCC(=O)Nc3ccc(C(=O)O)cc3)s2)cc1	-46
COc1ccc2nc(N3CCCC(C(=O)NCCCN4CCN(C)CC4)C3)sc2c1 (stereo not given)	-70
CCCCS(=O)(=O)/C=C\C=C/S(=O)(=O)CCCC	-97
CC(C)(C)S(=O)N1Cc2cc(C(=O)NCc3ccc(Oc4ccccc4)cc3)nc(-c3cccc(-c4cc5ccccc5o4)c3)c2[C@H]1CCO (stereo not given in full)	62*
COc1ccc(-c2cnc3c(c2)C(=O)N([C@H](C)CO)C[C@H](C)[C@@H](CN(C)C(=O)C2CCC2)O3)cc1	-44
CCCCSc1ccc(NC(=O)c2cccnc2)cc1	70*
CC1CCCCN1C(=O)CN(C)S(=O)(=O)c1cccc2nsnc12 (stereo not given)	-42
OC[C@H]1[C@H](c2ccc(C#CC3CCCC3)cc2)[C@@H]2CN(CCC(F)(F)F)CCCCN12	65*
O=C(N/N=C/c1ccc(F)cc1)c1c(O)c2ccccc2[nH]c1=O	-45
Cc1noc(C)c1S(=O)(=O)N1CCCC(C(=O)NCC2CCCO2)C1 (stereo not given)	-50
CCOC(=O)CC(S(=O)(=O)c1ccccc1)S(=O)(=O)c1ccccc1	96*
SMILES	PGC1a Ac signal
O=C(Cc1ccc(Cl)cc1)Nc1ncccn1	-45
Cn1c(O)c(C(C#N)=C2N=c3ccccc3=N2)c2ccccc21	72*
CC(C)(C)c1ccc(OCC(=O)NNC(=O)Nc2ccccc2)cc1	-43
N#Cc1ccc(CCc2ccccc2)[nH]c1=O	-43
COc1ccc2c3c([nH]c2c1)[C@H](CO)N(C(=O)c1ccncc1)CC31CN(C(=O)c2ccncc2)C1	-53
O=C(Nc1ccc(OC(=O)c2ccccc2)c(-c2nc3ccccc3s2)c1)c1ccccc1	106*
Clc1ccc(CSc2nnc(-c3cccnc3)n2Cc2ccco2)c(Cl)c1	74*
CO[C@@H]1CN(C)C(=O)c2cc(NC(C)=O)ccc2OC[C@@H](C)N(Cc2ccccc2C(=O)O)C[C@@H]1C	-43
COc1ccc(-c2ccc(OC)cc2C(=O)O)cc1	70*
C#CC(=O)N(c1cc(OC)ccc1OC)C(C(=O)NC1CCCC1)c1cccs1 (stereo not given)	-88
O=C(Cc1ccccc1)N1CCN(c2ccc([N+](=O)[O-])cc2)CC1	118*
CCC(=O)N1C[C@H](C)[C@@H](OC)CN(C)C(=O)c2cc(NC(=O)Nc3cccc(F)c3)ccc2OC[C@H]1C	-55
O=C(NCc1ccco1)c1ccc(Cn2c(=O)c3ccccc3n(Cc3ccc(Cl)cc3)c2=O)cc1	88*
CCCOC1CCCN(C(=O)c2cc(Cl)c(Cl)cc2C(=O)O)C1 (stereo not given)	87*
C=CS(=O)(=O)N(Cc1ccc(Cl)c(Cl)c1)C[C@@H](O)CO	65*
N#Cc1c(C#N)c(O)c2ccccc2c1O	-46
O=[N+]([O-])c1ccccc1-c1ccc(C(=S)N2CCN(c3ccccc3)CC2)o1	-41
CCC(C)(C)n1nnnc1CN(Cc1ccc(Cl)cc1)Cc1ccco1	82*
COc1cccc(Cn2c(NCc3cccnc3)nc3c2c(=O)n(C)c(=O)n3C)c1	-71
COc1ccc(C2=NOC(C(=O)Nc3cccnc3)C2)cc1 (stereo not given)	64*
O=C1/C(=C\c2ccco2)SC(=S)N1Cc1ccccc1	-41
Cc1ccccc1-n1nnnc1Sc1nnnn1-c1ccccc1	-46
CCOC(=O)/C(C#N)=N/Nc1ccc(S(=O)(=O)Nc2cc(OC)nc(OC)n2)cc1	-52
CCCSc1nnc(Sc2nnnn2-c2ccccc2)s1	84*
O=C(Cc1ccncc1)NCC[C@H]1CC[C@@H](NC(=O)C2CC2)[C@H](CO)O1	-62
